Source: ChEMBL document CHEMBL5390224, “Design, synthesis, and biological evaluation of a novel series of 1,2,4-oxadiazole inhibitors of SLACK potassium channels: Identification of in vitro tool VU0935685” (Bioorg Med Chem, 2023)
Active and inactive are the calls of the source. The calls are words filed in the database; no cut-off is given here.

Tests used:
HEK293 [1] = assay: Inhibition of wild-type human SLACK expressed in HEK293 cells assessed as efficacy at 30 uM by thallium flux assay relative to control; type: cell-based
How it was run: (§1)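 Stable monoclonal HEK293 lines (WT or A934T SLACK) plated 20,000 cells/well; loaded 1 h at room temperature with Thallo-AM dye, 1.25 mM probenecid, masking dye, 0.3% Pluronic F-127 in buffer with 2.7 mM RbCl, pH 7.3. Compound preincubated 120 s, then Tl2SO4 stimulus (2.5 mM); fluorescence read 120 s. Concentration–response 1.5 nM–30 μM in half-log steps, ≥3 replicate wells.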

[2] = Inhibition of human SLACK A934T mutant expressed in HEK293 cells by thallium flux assay; type: cell-based; how it was run: as §1
HEK293 [3] = assay: Inhibition of human SLACK A934T mutant expressed in HEK293 cells assessed as efficacy at 30 uM by thallium flux assay relative to control; type: cell-based; how it was run: as §1
[4] = target: T1, Potassium channel subfamily T member 2 (Homo sapiens, UniProt Q6UVM3); assay: Inhibition of SLICK (unknown origin) expressed in HEK293 cells by thallium flux assay; type: cell-based
T1 sequence (Q6UVM3 whole entry): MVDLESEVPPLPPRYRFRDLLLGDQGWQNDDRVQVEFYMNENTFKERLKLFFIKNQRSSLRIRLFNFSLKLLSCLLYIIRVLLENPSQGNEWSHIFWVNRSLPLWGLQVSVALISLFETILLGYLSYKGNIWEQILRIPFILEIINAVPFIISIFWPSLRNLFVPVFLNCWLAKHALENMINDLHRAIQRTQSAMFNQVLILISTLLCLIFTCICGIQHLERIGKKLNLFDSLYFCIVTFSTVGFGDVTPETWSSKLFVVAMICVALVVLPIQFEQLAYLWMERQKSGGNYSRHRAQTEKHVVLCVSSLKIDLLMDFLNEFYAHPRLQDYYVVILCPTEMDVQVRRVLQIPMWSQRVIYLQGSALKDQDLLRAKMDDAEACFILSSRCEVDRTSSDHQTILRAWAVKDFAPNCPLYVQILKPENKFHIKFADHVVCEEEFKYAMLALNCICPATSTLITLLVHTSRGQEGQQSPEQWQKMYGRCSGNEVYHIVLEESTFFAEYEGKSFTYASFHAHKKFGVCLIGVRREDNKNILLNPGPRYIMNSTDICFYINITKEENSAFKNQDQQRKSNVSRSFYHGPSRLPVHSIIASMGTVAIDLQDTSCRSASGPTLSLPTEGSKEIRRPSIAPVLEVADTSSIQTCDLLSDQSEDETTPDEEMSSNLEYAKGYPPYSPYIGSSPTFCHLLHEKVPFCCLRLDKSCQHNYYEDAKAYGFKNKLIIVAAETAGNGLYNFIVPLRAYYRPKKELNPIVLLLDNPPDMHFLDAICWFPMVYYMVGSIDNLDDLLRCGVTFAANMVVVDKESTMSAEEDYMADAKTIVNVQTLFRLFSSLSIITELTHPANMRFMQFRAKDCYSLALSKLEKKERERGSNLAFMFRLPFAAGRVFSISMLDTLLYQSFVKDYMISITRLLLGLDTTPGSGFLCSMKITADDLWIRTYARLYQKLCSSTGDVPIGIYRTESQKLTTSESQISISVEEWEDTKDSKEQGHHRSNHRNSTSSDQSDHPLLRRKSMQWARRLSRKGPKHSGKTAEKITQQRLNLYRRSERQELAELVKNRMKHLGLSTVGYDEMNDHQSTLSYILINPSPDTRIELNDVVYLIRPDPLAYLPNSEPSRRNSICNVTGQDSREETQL

[5] = target: T2, Potassium channel subfamily T member 2 (Homo sapiens) (UniProt Q6UVM3); assay: Inhibition of SLICK (unknown origin) expressed in HEK293 cells assessed as efficacy at 30 uM by thallium flux assay relative to control; type: cell-based
T2 sequence (whole entry): T1 sequence (Q6UVM3 whole entry)

[6] = target: Calcium-activated potassium channel subunit alpha-1 (Homo sapiens) (UniProt Q12791); assay: Inhibition of Maxi-K (unknown origin) expressed in HEK293 cells by thallium flux assay; type: cell-based
Chain of Calcium-activated potassium channel subunit alpha-1 (Homo sapiens) (Q12791 whole entry): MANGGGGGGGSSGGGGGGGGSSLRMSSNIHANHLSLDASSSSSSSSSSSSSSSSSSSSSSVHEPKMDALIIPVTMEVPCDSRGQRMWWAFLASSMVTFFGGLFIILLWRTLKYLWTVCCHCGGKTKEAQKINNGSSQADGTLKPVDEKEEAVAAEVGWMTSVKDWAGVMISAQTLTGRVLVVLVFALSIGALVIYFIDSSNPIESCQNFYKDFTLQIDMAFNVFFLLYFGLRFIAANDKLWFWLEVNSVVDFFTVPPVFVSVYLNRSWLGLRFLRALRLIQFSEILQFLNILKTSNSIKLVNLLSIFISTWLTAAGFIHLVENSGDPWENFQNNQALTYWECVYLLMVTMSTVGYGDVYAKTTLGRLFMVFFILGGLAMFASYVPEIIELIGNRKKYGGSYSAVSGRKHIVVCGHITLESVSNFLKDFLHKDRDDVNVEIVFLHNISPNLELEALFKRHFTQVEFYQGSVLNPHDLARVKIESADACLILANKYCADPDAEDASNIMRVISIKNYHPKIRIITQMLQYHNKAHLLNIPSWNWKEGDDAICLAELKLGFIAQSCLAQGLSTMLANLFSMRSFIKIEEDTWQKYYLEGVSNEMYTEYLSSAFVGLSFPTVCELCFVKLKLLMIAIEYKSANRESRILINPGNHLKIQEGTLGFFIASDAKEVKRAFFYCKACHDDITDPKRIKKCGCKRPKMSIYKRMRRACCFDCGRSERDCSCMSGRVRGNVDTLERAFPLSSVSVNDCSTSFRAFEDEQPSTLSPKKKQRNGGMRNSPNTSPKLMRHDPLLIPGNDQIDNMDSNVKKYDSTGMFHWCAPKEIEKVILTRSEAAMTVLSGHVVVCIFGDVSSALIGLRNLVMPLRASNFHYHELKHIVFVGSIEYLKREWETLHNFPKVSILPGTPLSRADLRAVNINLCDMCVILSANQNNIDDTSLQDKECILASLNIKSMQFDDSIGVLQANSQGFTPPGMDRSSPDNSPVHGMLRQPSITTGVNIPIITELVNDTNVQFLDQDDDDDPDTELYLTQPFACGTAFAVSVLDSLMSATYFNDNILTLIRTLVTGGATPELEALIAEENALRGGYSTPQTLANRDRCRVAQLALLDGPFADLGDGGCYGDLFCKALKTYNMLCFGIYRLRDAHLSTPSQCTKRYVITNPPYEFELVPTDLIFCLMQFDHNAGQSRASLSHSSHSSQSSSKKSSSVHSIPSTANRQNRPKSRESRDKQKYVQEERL

[7] = target: Calcium-activated potassium channel subunit alpha-1 (Homo sapiens) (UniProt Q12791); assay: Inhibition of Maxi-K (unknown origin) expressed in HEK293 cells assessed as efficacy at 30 uM by thallium flux assay relative to control; type: cell-based
[8] = Inhibition of wild-type human SLACK expressed in CHO cells by whole cell voltage clamp electrophysiology assay; type: cell-based; conditions: Cricetulus griseus
How it was run: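 Automated whole-cell patch clamp at room temperature. External (mM): NaCl 105, KCl 4, MgCl2 1, CaCl2 5, HEPES 10, NMDG-Cl 40, pH 7.4. Internal: NaCl 70, KF 70, KCl 10, EGTA 5, HEPES 5, pH 7.2. Concentrations 0.125–30 μM in half-log steps, ≥3 cells per series.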

CHO = assay: Inhibition of wild-type human SLACK expressed in CHO cells assessed as efficacy at 30 uM by whole cell voltage clamp electrophysiology assay; type: cell-based; conditions: Cricetulus griseus
[9] = Metabolic stability in mouse liver microsomes assessed as compound remaining measured after 10 min in presence of NADPH; type: ADME, Microsome
How it was run: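 Mouse liver microsomes (0.5 mg/mL) with compound (5 μM) preincubated 5 min at 37 °C in 100 mM potassium phosphate, pH 7.4. Reaction started with NADPH (1 mM) plus MgCl2 (3 mM). Samples at 0 and 10 min quenched in cold acetonitrile with internal standard; percent remaining by LC/MS/MS.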

[10] = Plasma protein binding in mouse assessed as unbound fraction by equilibrium dialysis method; type: ADME, cell-free
How it was run: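 Equilibrium dialysis, 12–14 K MWCO cellulose membrane: plasma spiked to 5 μM final versus 25 mM phosphate buffer pH 7.4, 6 h at 37 °C, shaking 200 rpm. Both sides matrix-matched, acetonitrile extraction with internal standard, LC/MS/MS quantitation. Triplicate.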

[11] = Inhibition of wild-type human SLACK expressed in HEK293 cells by thallium flux assay; type: cell-based; how it was run: as §1
[12] = Activation of wild-type human SLACK expressed in HEK293 cells by thallium flux assay; type: cell-based
How it was run: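 Stable monoclonal HEK293 line with WT SLACK, dye-loaded 1 h at room temperature (Thallo-AM, probenecid, masking dye, Pluronic), pH 7.3 buffer. Compound added 120 s before Tl2SO4 stimulus (2.5 mM), kinetic fluorescence imaging 120 s. Concentrations 1.5 nM–30 μM, half-log steps, ≥3 replicate wells per series.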

HEK293 [13] = assay: Activation of wild-type human SLACK expressed in HEK293 cells assessed as efficacy at 30 uM by thallium flux assay relative to control; type: cell-based
[14] = Efflux ratio of permeability in MDCK-MDR1 cells assessed as P-glycoprotein mediated efflux; type: ADME, cell-based, Canis lupus familiaris; conditions: dog
[15] = Apparent permeability in MDCK-MDR1 cells by bidirectional permeability assay; type: ADME, cell-based, Canis lupus familiaris; conditions: dog
[16] = target: Voltage-gated inwardly rectifying potassium channel KCNH2 (Homo sapiens, UniProt Q12809); assay: Inhibition of human ERG expressed in HEK293 cells at 10 uM by thallium flux assay; type: toxicity, cell-based; conditions: hek293, 10 µM
Chain of Voltage-gated inwardly rectifying potassium channel KCNH2 (Q12809 whole entry): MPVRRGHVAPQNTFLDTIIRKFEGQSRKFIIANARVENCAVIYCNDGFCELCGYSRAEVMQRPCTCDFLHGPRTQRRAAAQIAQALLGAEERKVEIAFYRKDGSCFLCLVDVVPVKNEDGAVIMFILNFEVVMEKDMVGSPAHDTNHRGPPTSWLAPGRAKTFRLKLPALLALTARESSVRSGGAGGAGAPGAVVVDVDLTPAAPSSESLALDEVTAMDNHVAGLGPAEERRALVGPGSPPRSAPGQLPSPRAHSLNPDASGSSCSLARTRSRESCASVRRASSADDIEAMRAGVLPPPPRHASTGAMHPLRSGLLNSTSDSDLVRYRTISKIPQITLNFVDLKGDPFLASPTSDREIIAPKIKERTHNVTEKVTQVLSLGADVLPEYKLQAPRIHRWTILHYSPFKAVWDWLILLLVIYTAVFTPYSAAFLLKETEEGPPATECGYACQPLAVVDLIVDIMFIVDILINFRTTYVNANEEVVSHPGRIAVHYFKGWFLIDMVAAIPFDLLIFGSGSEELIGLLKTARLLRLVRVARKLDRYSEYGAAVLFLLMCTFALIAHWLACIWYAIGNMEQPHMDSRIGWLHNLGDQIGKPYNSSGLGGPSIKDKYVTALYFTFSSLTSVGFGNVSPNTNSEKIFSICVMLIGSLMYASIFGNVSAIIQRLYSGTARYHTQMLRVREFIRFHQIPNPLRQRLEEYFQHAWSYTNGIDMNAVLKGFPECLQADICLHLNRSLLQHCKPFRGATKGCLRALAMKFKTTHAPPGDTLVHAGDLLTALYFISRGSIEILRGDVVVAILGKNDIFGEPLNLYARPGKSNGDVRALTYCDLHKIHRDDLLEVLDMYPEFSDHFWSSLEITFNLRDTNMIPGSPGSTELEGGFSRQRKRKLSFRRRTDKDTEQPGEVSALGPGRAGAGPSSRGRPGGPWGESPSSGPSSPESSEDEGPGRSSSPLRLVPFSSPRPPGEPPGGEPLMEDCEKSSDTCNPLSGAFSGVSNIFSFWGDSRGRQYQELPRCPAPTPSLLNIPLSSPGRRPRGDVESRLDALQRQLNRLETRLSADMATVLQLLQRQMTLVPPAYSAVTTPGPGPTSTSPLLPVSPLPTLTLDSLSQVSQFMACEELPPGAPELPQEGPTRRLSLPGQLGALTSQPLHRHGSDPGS

Compound | Efficacy (HEK293 [1]) | IC50 [2] | Efficacy (HEK293 [3]) | IC50 [4] | Efficacy [5] | inhibition [6] | Efficacy [7] | IC50 [8] | Efficacy (CHO) | Activity [9] | Fu [10] | also measured
CCOc1ccccc1S(=O)(=O)N1CCC(c2nc(-c3ccc(F)cc3)no2)CC1 | 105% | 4300 nM | 129% | > 10 µM | 35% | inactive | inactive | 1760 nM | 100% | 21% | < 0.01 | 
O=S(=O)(c1cccc2cccnc12)N1CC(c2nc(-c3ccc(F)cc3)no2)C1 | 98% | 1500 nM | 112% | 5.9 µM | 56% | inactive | inactive | 1580 nM | 100% | 71% | 0.014 | 
CCOc1ccccc1S(=O)(=O)N1CC(c2nc(-c3ccc(F)cc3Cl)no2)C1 | 95% | 2000 nM | 95% | > 10 µM | 44% | inactive | inactive | 430 nM | 100% | 59% | 0.014 | IC50 [11]: 2.1 µM
[2H]C([2H])([2H])C([2H])([2H])Oc1ccccc1S(=O)(=O)N1CC(c2nc(-c3ccc(F)cc3)no2)C1 |  | 2300 nM |  | > 10 µM |  |  |  | 1040 nM |  | 63% | 0.012 | IC50 [11]: 5.4 µM
O=S(=O)(c1cccc2c1OCCC2)N1CC(c2nc(-c3ccc(F)cc3)no2)C1 | 93% | 2600 nM | 104% | > 10 µM | 55% | inactive | inactive | 1630 nM | 100% | 19% | < 0.01 | 
COc1ccc(S(=O)(=O)N2CC(c3nc(-c4ccsc4)no3)C2)cc1 |  |  |  |  |  |  |  |  |  |  |  | EC50 [12]: 3.2 µM; Efficacy (HEK293 [13]; filed as activator): 51%
O=S(=O)(c1ccccc1OCC(F)(F)F)N1CC(c2nc(-c3ccc(F)cc3)no2)C1 | 91% | 2500 nM | 72% | > 10 µM | 27% | inactive | inactive | 1760 nM | 100% | 57% | 0.012 | 
CCOc1ccccc1S(=O)(=O)N1CC(c2nc(-c3ccsc3)no2)C1 | 102% | 820 nM | 72% | > 10 µM | 55% | inactive | inactive | 640 nM | 100% | < 10% | 0.022 | Ratio [14]: 0.65; Papp [15]: 31.1 10^-6 cm/s
CCOc1ccccc1S(=O)(=O)N1CC(c2nc(-c3ccc(F)s3)no2)C1 | 105% | 970 nM | 103% | > 10 µM | 65% | inactive | inactive | 700 nM | 100% | < 10% | 0.024 | 
COc1ccccc1S(=O)(=O)N1CC(c2nc(-c3ccsc3)no2)C1 |  |  |  |  |  |  |  |  |  |  |  | EC50 [12]: 8.1 µM; Efficacy (HEK293 [13]): 29%
Cc1ccccc1S(=O)(=O)N1CC(c2nc(-c3ccsc3)no2)C1 |  |  |  |  |  |  |  |  |  |  |  | EC50 [12]: 6.1 µM; Efficacy (HEK293 [13]; filed as activator): 44%
CCOc1ccccc1S(=O)(=O)N1CC(c2nc(-c3ccc(F)cc3)no2)C1 | 105% | 1000 nM | 110% | 2.3 µM | 50% | inactive | inactive | 1000 nM | 101% | 58% | 0.012 | IC50 [11]: 3.2 µM; Efficacy (HEK293 [1]; tested as the 2H-labelled form): 100%; Efficacy (HEK293 [3]; tested as the 2H-labelled form): 83%; Efficacy ([5]; tested as the 2H-labelled form): 55%; inhibition ([6]; tested as the 2H-labelled form): inactive; Efficacy ([7]; tested as the 2H-labelled form): inactive; Efficacy (CHO; tested as the 2H-labelled form): 101%
Cc1ccc2cccc(S(=O)(=O)N3CC(c4nc(-c5ccc(F)cc5)no4)C3)c2n1 | 99% | 670 nM | 72% | > 10 µM | 76% | inactive | inactive | 320 nM | 100% | 26% | < 0.01 | inhibition (INH) [16]: Not Active
CC(C)Oc1ccccc1S(=O)(=O)N1CC(c2nc(-c3ccsc3)no2)C1 | 103% | 1100 nM | 109% | > 10 µM | 47% | inactive | inactive | 1090 nM | 101% | < 10% | < 0.01 | 
CCOc1ccccc1S(=O)(=O)N1CC(c2nc(-c3ccc(OC)cc3)no2)C1 |  |  |  |  |  |  |  |  |  |  |  | EC50 [12]: 7.1 µM; Efficacy (HEK293 [13]): 21%
